This passage reports growth results from ChEMBL document CHEMBL2380254, “Optimization of tocotrienols as antiproliferative and antimigratory leads” (Eur J Med Chem, 2013).

Holding throughout (assay type): functional
For experiment [1], the system named is MDA-MB-468. Description: Growth inhibition of human MDA-MB-468 cells assessed as cell growth at 10 uM after 48 hrs by sulforhodamine B assay. To be noted: MDA-MB-468, 48 h, read-out: Activity. The method in brief:
(§1)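 Single-dose NCI-60 screen: adherent cells in RPMI 1640 with 5% FBS were exposed to 10 µM for 48 h at 37 °C after a 24 h preincubation. They were fixed in situ with cold TCA (10% final), stained with 0.4% SRB in 1% acetic acid, solubilized in 10 mM Tris base, and read at 515 nm. Percent growth was taken relative to time-zero and control plates.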
Background: In SRB staining, fixed cells bind dye roughly in proportion to their protein.

Experiment [2] has as its system BT-549. Description: Growth inhibition of human BT549 cells assessed as cell growth at 10 uM after 48 hrs by sulforhodamine B assay. As to conditions: BT-549, 48 h, read-out: Activity. The method in brief:
(§2)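 NCI-60 single-dose screen at 10 µM: cells in RPMI 1640 with 5% FBS, preincubated 24 h, then exposed 48 h at 37 °C. TCA fixation (16% final for suspension cells), SRB staining, absorbance 515 nm. Percent growth relative to time-zero and untreated control plates; negative values indicate cell kill.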

A short description of experiment [3]: Growth inhibition of human Hs 578T cells assessed as cell growth at 10 uM after 48 hrs by sulforhodamine B assay. As to conditions: read-out: Activity. The method in brief: as §2
For experiment [4], the system named is DU-145. Kind of experiment: Growth inhibition of human DU145 cells assessed as cell growth at 10 uM after 48 hrs by sulforhodamine B assay. As to conditions: DU-145, 48 h, read-out: Activity. In outline: as §2
In experiment [5] the test system is PC-3. Kind of experiment: Growth inhibition of human PC3 cells assessed as cell growth at 10 uM after 48 hrs by sulforhodamine B assay. As to conditions: PC-3, 48 h, read-out: Activity. The method in brief:
as §1

Experiment [6] deals with OVCAR-5. Description: Growth inhibition of human OVCAR5 cells assessed as cell growth at 10 uM after 48 hrs by sulforhodamine B assay. To be noted: OVCAR-5, 48 h, read-out: Activity. The method in brief:
as §1

Experiment [7] has as its system MDA-MB-435. Description: Growth inhibition of human MDA-MB-435 cells assessed as cell growth at 10 uM after 48 hrs by sulforhodamine B assay. To be noted: MDA-MB-435, 48 h, read-out: Activity. The method in brief:
as §1

In experiment [8] the test system is Malme-3M. Kind of experiment: Growth inhibition of human MALME-3M cells assessed as cell growth at 10 uM after 48 hrs by sulforhodamine B assay. As to conditions: read-out: Activity. In outline:
as §1

For experiment [9], the system named is SF-268. Kind of experiment: Growth inhibition of human SF268 cells assessed as cell growth at 10 uM after 48 hrs by sulforhodamine B assay. As to conditions: SF-268, 48 h, read-out: Activity. In outline:
as §1

For experiment [10], the system named is SW-620. Kind of experiment: Growth inhibition of human SW620 cells assessed as cell growth at 10 uM after 48 hrs by sulforhodamine B assay. To be noted: SW-620, 48 h, read-out: Activity. In outline: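 Single-dose NCI-60 test at 10 µM. Cells were grown in RPMI 1640 with 5% FBS and 2 mM L-glutamine, preincubated 24 h, with T0 plates TCA-fixed. Exposure was 48 h at 37 °C, 5% CO2. Cells were fixed with cold TCA (final 10%, 4 °C, 60 min), stained with SRB and read at 515 nm. Percent growth was taken relative to T0 and untreated control; negative values denote cell kill.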

Experiment [11] relates to MOLT-4. Description: Growth inhibition of human MOLT4 cells assessed as cell growth at 10 uM after 48 hrs by sulforhodamine B assay. As to conditions: MOLT-4, 48 h, read-out: Activity. The method in brief: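 Single 10 µM dose applied to suspension cells in RPMI 1640 with 5% FBS and 2 mM L-glutamine for 48 h at 37 °C. Settled cells were fixed with 80% TCA (16% final), stained with SRB, and read at 515 nm. Percent growth was calculated against time-zero and untreated control optical densities.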

`CC(C)=CCC/C(C)=C/CC/C(C)=C/CC[C@]1(C)CCc2c3c(c(C)c(C)c2O1)OCN(CCCCCCCCCCO)C3`: the growth at 10 µM in experiment [1] turned out to be 91.9%; in experiment [2], 108%; in [3] it was 96.5%; in experiment [4], 67%; in [5], 84.3%; in experiment [6], 106%. The growth at 10 µM in [7] is 98.3%; in experiment [8] it was 105%; in experiment [9] it was 94.2%; in experiment [10], 105%; in experiment [11], 79.5%.

With `COc1ccc(CCN2COc3c(C)c(C)c4c(c3C2)CC[C@@](C)(CC/C=C(\C)CC/C=C(\C)CCC=C(C)C)O4)cc1OC`, the growth at 10 µM in experiment [1] came out at 95.1%; in experiment [2], 115%; in experiment [3] it was 198%; in [4], 111%; in experiment [5], 94.3%; in [6] it was 101%. The growth at 10 µM in [7] turned out to be 90.7%; in experiment [8] it was 93.6%; in [9], 94.8%; in [10], 101%; in experiment [11] it was 76%.

With `COc1ccc(CCNCc2c(O)c(C)c(C)c3c2CC[C@@](C)(CC/C=C(\C)CC/C=C(\C)CCC=C(C)C)O3)cc1OC`, the growth at 10 µM amounted to 59.1% in experiment [1]; 118% in [2]; 121% in experiment [3]; 110% in experiment [4]; 82.7% in experiment [5]; 104% in experiment [6]. For the same compound, the growth at 10 µM in [7] came out at 57.5%; in [8], 120%; in [9] it was 98%; in experiment [10], 47.2%; in [11] it was 30.3%.

In the case of `CC(C)=CCC/C(C)=C/CC/C(C)=C/CC[C@]1(C)CCc2cc(O)c(C)c(C)c2O1` [GAMMA-TOCOTRIENOL], the growth at 10 µM in experiment [1] stood at 108%; in experiment [2] it was 141%; in experiment [3], 102%; in experiment [4], 99.7%; in experiment [5], 96.6%; in experiment [6], 114%. For the same compound, the growth at 10 µM came out at 102% in experiment [7]; 92.5% in [8]; 108% in experiment [9]; 110% in experiment [10]; 84.3% in experiment [11].

As for `CC(C)=CCC/C(C)=C/CC/C(C)=C/CC[C@]1(C)CCc2c(CNCCc3ccc(O)cc3)c(O)c(C)c(C)c2O1`, the growth at 10 µM in [1] amounted to 104%; in [2] it was 105%; in experiment [3], 133%; in [4], 111%; in experiment [5] it was 79.5%; in experiment [6] it was 113%. Moreover, the growth at 10 µM in [7] is 81.3%; in experiment [8] it was 110%; in experiment [9], 96.9%; in experiment [10], 101%; in experiment [11], 54.6%.

Take `CC(C)=CCC/C(C)=C/CC/C(C)=C/CC[C@]1(C)CCc2c3c(cc(C)c2O1)OCN(CCCCCCCCCCCCO)C3`: the growth at 10 µM was 77.4% in experiment [1]; 114% in [2]; 93.2% in [3]; 85.4% in experiment [4]; 58.5% in [5]; 102% in [6]. Besides, the growth at 10 µM in experiment [7] came out at 71.5%; in experiment [8], 106%; in experiment [9] it was 98.7%; in experiment [10] it was 95.2%; in [11] it was 48.5%.

For the compound `CC(C)=CCC/C(C)=C/CC/C(C)=C/CC[C@]1(C)CCc2c3c(cc(C)c2O1)OCN(CCCCCCCCCCO)C3`, the growth at 10 µM in experiment [1] turned out to be 83.8%; in [2] it was 102%; in [3], 99%; in experiment [4], 100%; in [5], 88.7%; in experiment [6], 105%. In addition, the growth at 10 µM came to 101% in experiment [7]; 101% in experiment [8]; 97.7% in [9]; 104% in experiment [10]; 67.6% in [11].

Turning to `CC(C)=CCC/C(C)=C/CC/C(C)=C/CC[C@]1(C)CCc2c3c(c(C)c(C)c2O1)OCN(CCCCCCCCCCCCO)C3`, the growth at 10 µM turned out to be 106% in experiment [1]; 127% in [2]; 103% in experiment [3]; 109% in experiment [4]; 81.3% in experiment [5]; 114% in experiment [6]. The growth at 10 µM in [7] was found to be 100%; in [8], 101%; in [9], 116%; in experiment [10] it was 109%; in experiment [11], 90.5%.

As to `CC(C)=CCC/C(C)=C/CC/C(C)=C/CC[C@]1(C)CCc2c3c(c(C)c(C)c2O1)OCN(CCc1ccc(O)cc1)C3`, the growth at 10 µM in experiment [1] was found to be 88.8%; in experiment [2] it was 113%; in experiment [3] it was 91.8%; in experiment [4], 107%; in experiment [5], 79.9%; in experiment [6] it was 111%. The growth at 10 µM in experiment [7] came out at 54.5%; in [8] it was 114%; in [9] it was 83.7%; in experiment [10], 48.4%; in [11], 40.4%.
